Calls of active or inactive are those of the source. The rule behind the calls is not given here.
Columns and labels:
[1] = system: Triticum aestivum; assay: Growth inhibition of Triticum aestivum L. cv. Duro at 1 mM after 24 hrs by coleoptile assay; type: functional, organism-based
Procedure, shortened: (§1)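 Etiolated wheat coleoptile sections (apical 2 mm discarded, next 4 mm used; cut under green safelight), tested at 10^-3 to 10^-6 M from DMSO stock (max 0.1% DMSO final) in phosphate–citrate buffer pH 5.6 with 2% sucrose. Five sections per tube, three tubes per dilution, duplicated. Tubes rotated at 0.25 rpm, 24 h, 22 °C, dark. Lengths from digitized images. Reported as % difference from parallel control; Welch's test.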

[2] = system: Allium cepa; assay: Phytotoxicity against Allium cepa assessed as inhibition of root growth at 0.5 mM relative to control; type: functional
Procedure, shortened: (§2)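 Seeds on filter paper in Petri dishes with 10^-2 M MES buffer, pH 6.0. Test concentrations 5×10^-4, 10^-4, 5×10^-5 and 10^-5 M, made by diluting DMSO solutions at 5 μL/mL buffer. Dishes sealed and kept at 25 °C in the dark: lettuce and tomato 5 days, onion 7 days. Plants frozen at -10 °C for 24 h before measurement. Root and shoot length recorded automatically and compared with buffer/DMSO control.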

[3] = system: Lactuca sativa; assay: Phytotoxicity against Lactuca sativa L. assessed as inhibition of shoot growth at 0.5 mM to 50 uM relative to control; type: functional, organism-based; procedure, shortened: as §2
[4] = system: Lactuca sativa; assay: Phytotoxicity against Lactuca sativa L. assessed as inhibition of root growth at 0.5 mM to 50 uM relative to control; type: functional, organism-based; procedure, shortened: as §2
[5] = system: Solanum lycopersicum; assay: Phytotoxicity against Lycopersicon esculentum Will assessed as inhibition of shoot development at 0.5 mM relative to control; type: functional; procedure, shortened: as §2
[6] = system: Triticum aestivum; assay: Growth stimulation of Triticum aestivum L. cv. Duro at <1 mM after 24 hrs by coleoptile assay; type: functional, organism-based; procedure, shortened: as §1
[7] = system: Triticum aestivum; assay: Growth inhibition of Triticum aestivum L. cv. Duro at 1 uM after 24 hrs by coleoptile assay; type: functional; procedure, shortened: as §1
[8] = system: Triticum aestivum; assay: Growth inhibition of Triticum aestivum L. cv. Duro after 24 hrs by coleoptile assay; type: functional, organism-based; procedure, shortened: as §1
[9] = system: Solanum lycopersicum; assay: Phytotoxicity against Lycopersicon esculentum Will assessed as inhibition of root growth at 0.5 mM to 50 uM relative to control; type: functional; procedure, shortened: as §2
[10] = system: Allium cepa; assay: Phytotoxicity against Allium cepa assessed as inhibition of shoot growth at 0.5 mM relative to control; type: functional; procedure, shortened: as §2

## C=C1C(=O)O[C@@H]2[C@H]3C(C)=CC[C@H]3[C@](C)(O)C[C@@H](OC(=O)/C(C)=C\C)[C@@H]12
[1]
  IC50: 150 µM
  inhibition at 1000 µM: 98%

## C=C1C(=O)O[C@H]2/C=C(/CO)C(=O)/C=C/[C@@](C)(O)C[C@@H](OC(=O)/C(C)=C\C)[C@@H]12
[2]
  inhibition at 500 µM: 54%
[3]
  Activity: Active
[4]
  Activity: Active
[5]
  inhibition at 500 µM: 20%

## C=C1C(=O)O[C@H]2[C@H]1[C@H](OC(=O)/C(C)=C\C)C[C@@]1(C)[C@H](O)C[C@H](O)C(=C)[C@@H]21
[6]
  Activity: Active

## C=C1C(=O)O[C@@H]2[C@H]3C(CO)=CC[C@H]3C(=C)CC[C@@H]12 [ANNUOLIDE A]
[7]
  inhibition at 1 µM: 35%
[8]; Triticum aestivum, 24 h
  IC50: 370 µM
[1]
  inhibition at 1000 µM: 90%

## C=C1C(=O)O[C@@H]2[C@H]3C(C)=C[C@H](O)[C@H]3[C@](C)(O)C[C@@H](OC(=O)/C(C)=C\C)[C@@H]12 [ANNUOLIDE H]
[8]
  inhibition (INH): 82%

## C=C1C(=O)O[C@H]2[C@H]1[C@H](OC(=O)/C(C)=C\C)C[C@]1(C)C=CC(=O)C(=C)[C@H]2O1 [HELIVYPOLIDE F]
[9]
  inhibition (INH): 32%
[10]
  inhibition at 500 µM: 20%
[2]
  inhibition at 500 µM: 54%
[3]
  Activity: Active
[1]
  Activity: Active
[4]
  Activity: Active
[5]
  inhibition at 500 µM: 20%

## C=C1C(=O)O[C@@H]2/C=C(/CO)[C@@]3(O)CC[C@@](C)(C[C@@H](OC(=O)/C(C)=C\C)[C@@H]12)O3 [NIVEUSIN B]
[1]
  inhibition at 1000 µM: 92%
[5]
  inhibition at 500 µM: 20%
